According to ChEMBL document CHEMBL3868630, “Synthesis, anti-proliferative activity, SAR study, and preliminary in vivo toxicity study of substituted N,N'-bis(arylmethyl)benzimidazolium salts against a panel of non-small cell lung cancer cell lines” (Bioorg Med Chem, 2017):

Experiments:
[1] = Cytotoxicity against human A549 cells assessed as cell growth at 10 uM after 48 hrs by SRB assay relative to control; format: functional; conditions: A549, 48 h, read-out: Activity
[2] = Growth inhibition of human NCI-H226 cells after 48 hrs by SRB assay; format: functional; conditions: NCI-H226, 48 h
[3] = Cytotoxicity against human A549 cells assessed as decrease in cell viability after 72 hrs by MTT assay; format: functional, cell-based; conditions: A549, 72 h
Method in brief: (§1)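 Cells kept in RPMI 1640 with 10% FBS at 37 °C, 5% CO2, passaged every 2-3 days; seeded at 5,000-7,000 cells/well and left 24 h. Compounds dissolved in 1% DMSO, diluted in fresh medium to 1, 4, 16 and 32 µM, added in sextuplicate; 72 h exposure. MTT added for 3-4 h, medium removed, DMSO added for 15 min at 37 °C, OD read at 540 nm.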

[4] = Cytotoxicity against human NCI-H460 cells assessed as cell growth at 10 uM after 48 hrs by SRB assay relative to control; format: functional; conditions: NCI-H460, 48 h, read-out: Activity
Mus musculus [5] = experiment: Toxicity in C57BL/6 mouse assessed as increase in body mass at 20 mg/kg, ip measured after 16 days; format: organism-based; conditions: in vivo, 384 h
Method in brief: (§2)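 Male C57BL/6 mice, eight weeks old, housed three per cage on a 12 h light/dark cycle with food and water ad libitum, acclimated 5 days. Single IP injection on day 0 of 100 µL of a 4 mg/mL solution (0.4 mg, ~20 mg/kg assuming 20 g mice) in 20% 2-HPβCD sterile PBS. Vehicle controls were injected on days 0, 7, 14, 21 and 25. Mice were monitored and weighed daily.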

[6] = Growth inhibition of human NCI-H460 cells after 48 hrs by SRB assay; format: functional; conditions: NCI-H460, 48 h
[7] = Growth inhibition of human A549 cells after 48 hrs by SRB assay; format: functional; conditions: A549, 48 h
[8] = Cytotoxicity against human HCC827 cells assessed as decrease in cell viability after 72 hrs by MTT assay; format: functional, cell-based; conditions: HCC827, 72 h; method in brief: as §1
[9] = Toxicity in C57BL/6 mouse assessed as mouse survival rate at 20 mg/kg, ip measured after 16 days; format: organism-based; conditions: in vivo; method in brief: as §2
[10] = Cytotoxicity against human HOP62 cells assessed as cell growth at 10 uM after 48 hrs by SRB assay relative to control; format: functional; conditions: HOP-62, 48 h, read-out: Activity
[11] = Cytotoxicity against human EKVX cells assessed as cell growth at 10 uM after 48 hrs by SRB assay relative to control; format: functional; conditions: read-out: Activity
[12] = Cytotoxicity against human NCI-H522 cells assessed as cell growth at 10 uM after 48 hrs by SRB assay relative to control; format: functional; conditions: NCI-H522, 48 h, read-out: Activity
[13] = Growth inhibition of human NCI-H522 cells after 48 hrs by SRB assay; format: functional; conditions: NCI-H522, 48 h
[14] = Cytotoxicity against human NCI-H226 cells assessed as cell growth at 10 uM after 48 hrs by SRB assay relative to control; format: functional; conditions: NCI-H226, 48 h, read-out: Activity
[15] = Cytotoxicity against human NCI-H23 cells assessed as cell growth at 10 uM after 48 hrs by SRB assay relative to control; format: functional; conditions: NCI-H23, 48 h, read-out: Activity
[16] = Growth inhibition of human NCI-H322M cells after 48 hrs by SRB assay; format: functional
[17] = Aqueous solubility of the compound; format: physicochemical
[18] = Growth inhibition of human HOP92 cells after 48 hrs by SRB assay; format: functional; conditions: HOP-92, 48 h
[19] = Cytotoxicity against human NCI-H322M cells assessed as cell growth at 10 uM after 48 hrs by SRB assay relative to control; format: functional; conditions: read-out: Activity
[20] = Cytotoxicity against human NCI-H460 cells assessed as decrease in cell viability after 72 hrs by MTT assay; format: functional, cell-based; conditions: NCI-H460, 72 h; method in brief: as §1
[21] = Cytotoxicity against human HOP92 cells assessed as cell growth at 10 uM after 48 hrs by SRB assay relative to control; format: functional; conditions: HOP-92, 48 h, read-out: Activity
[22] = Cytotoxicity against human NCI-H1975 cells assessed as decrease in cell viability after 72 hrs by MTT assay; format: functional, cell-based; conditions: NCI-H1975, 72 h; method in brief: as §1
[23] = Growth inhibition of human HOP62 cells after 48 hrs by SRB assay; format: functional; conditions: HOP-62, 48 h
Mus musculus [24] = experiment: Toxicity in C57BL/6 mouse assessed as weight loss at 20 mg/kg, ip measured on day 2; format: organism-based; conditions: in vivo
Method in brief: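 Male C57BL/6 mice, 8 weeks old, 3 per cage, 12 h light/dark, food and water ad libitum, acclimated 5 days. Single IP dose on day 0 of 100 µL of 4 mg/mL in 20% 2-HPβCD in sterile PBS (~20 mg/kg assuming 20 g mice). Vehicle controls got 100 µL 20% 2-HPβCD/PBS IP on days 0, 7, 14, 21, 25. Weighed and monitored daily.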

[25] = Growth inhibition of human NCI-H23 cells after 48 hrs by SRB assay; format: functional; conditions: NCI-H23, 48 h
[26] = Growth inhibition of human EKVX cells after 48 hrs by SRB assay; format: functional
[27] = read-out: LC50 (the source's name)

## COCCOCCOCc1n(Cc2ccc3ccccc3n2)c2ccccc2[n+]1Cc1ccc2ccccc2c1.[Br-]
[1]
  growth at 10 µM: 22.5%
[2]
  GI50: 0.874 µM
  LC50: 45.2 µM
  TGI: 4.83 µM
[3]
  IC50: 3 µM
[4]
  growth at 10 µM: 7.94%
Mus musculus [5]
  Activity: 6%
[6]
  GI50: 0.424 µM
  LC50: 5.7 µM
  TGI: 1.56 µM
[7]
  GI50: 0.748 µM
  LC50: 37.1 µM
  TGI: 10.6 µM
[8]
  IC50: 6 µM
[9]
  survival at 384 h: 33%
[10]
  growth at 10 µM: 11.7%
[11]
  growth at 10 µM: 31%
[12]
  growth at 10 µM: 0.79%
[13]
  GI50: 0.248 µM
  TGI: 0.936 µM
[13]; [27]
  CC50: 4.59 µM
[14]
  growth at 10 µM: 28.1%
[15]
  growth at 10 µM: 1.03%
[16]
  GI50: 1.08 µM
  TGI: 7.09 µM
[16]; [27]
  CC50: 28.6 µM
[17]
  solubility: 1900 µg/mL
[18]
  GI50: 0.207 µM
  LC50: 5.22 µM
  TGI: 0.718 µM
[19]
  growth at 10 µM: 26.8%
[20]
  IC50: 3 µM
[21]
  growth at 10 µM: -18.2%
[22]
  IC50: < 1 µM
[23]
  GI50: 0.468 µM
  TGI: 2.52 µM
[23]; [27]
  CC50: 9.53 µM
Mus musculus [24]
  Activity: Toxic
[25]
  GI50: 0.386 µM
  LC50: 53.5 µM
  TGI: 10.3 µM
[26]
  GI50: 1.27 µM
  LC50: 50.9 µM
  TGI: 10.8 µM
